{"data": "Published values from different studies", "ABL1 F317I non-phosphorylated": "Tyrosine-protein kinase ABL1, non-phosphorylated (ABL1, Homo sapiens, UniProt P00519, F317I)", "ABL1 F317L": "Tyrosine-protein kinase ABL1 (ABL1, Homo sapiens, UniProt P00519, F317L)", "ABL1 E255K phosphorylated": "Tyrosine-protein kinase ABL1, phosphorylated (ABL1, Homo sapiens, UniProt P00519, E255K)", "note": "Compare with care: the assays were run in different laboratories."}
{"Structure (SMILES)": "CO[C@@H]1[C@H](N(C)C(=O)c2ccccc2)C[C@H]2O[C@]1(C)n1c3ccccc3c3c4c(c5c6ccccc6n2c5c31)C(=O)NC4", "target": "ABL1 F317I non-phosphorylated", "assay": "enzyme activity, inhibitor", "setting": "1 µM", "endpoint": "inhibition", "result": "0%"}
{"Structure (SMILES)": "COc1ccc2oc(-c3ccc4nc(N)oc4c3)c/c(=N\\c3ccccc3NC(=O)CCN)c2c1", "target": "Tyrosine-protein kinase ABL1 (ABL1, Homo sapiens, UniProt P00519, T315I)", "assay": "cell-free assay", "setting": "1 µM", "endpoint": "remaining signal", "result": "103%"}
{"Structure (SMILES)": "Cc1ccc(NC(=O)c2ccnc(C(F)(F)F)c2)cc1-c1cc(OCCO)nc(N2CCOCC2)c1", "target": "ABL1 F317L", "assay": "binding", "setting": "1 µM", "endpoint": "remaining binding", "result": "84%"}
{"Structure (SMILES)": "CCCCC(=O)Nc1ccc(-c2ccc3ncn(CCC)c(=O)c3c2)cn1", "target": "Tyrosine-protein kinase ABL1, phosphorylated (ABL1, Homo sapiens, UniProt P00519, F317L)", "assay": "binding, competition with immobilised ligand", "setting": "0.5 µM", "endpoint": "remaining binding", "result": "97%"}
{"Structure (SMILES)": "C1=C/COCc2cc(ccc2OCCN2CCCC2)Nc2nccc(n2)-c2cccc(c2)COC/1", "target": "ABL1 F317L", "assay": "binding", "setting": "0.1 µM", "endpoint": "remaining binding", "result": "58%"}
{"Structure (SMILES)": "CN1CCN(C(=O)c2ccc(NC(=O)Nc3ccc(N(C)c4ccnc(Nc5ccc(CS(C)(=O)=O)cc5)n4)cc3)cc2)CC1", "target": "ABL1 E255K phosphorylated", "assay": "binding, competition with immobilised ligand", "setting": "1 µM", "endpoint": "remaining binding", "result": "38%"}
{"Structure (SMILES)": "C=CC(=O)N1CCC([C@@H]2CCNc3c(C(N)=O)c(-c4ccc(Oc5ccccc5)cc4)nn32)CC1", "target": "Tyrosine-protein kinase ABL1, phosphorylated (ABL1, Homo sapiens, UniProt P00519, M351T)", "assay": "enzyme activity, inhibitor", "setting": "1 µM", "endpoint": "inhibition", "result": "0%"}
{"Structure (SMILES)": "N#Cc1ccc(NC(=O)Nc2ccccc2)cc1", "target": "Tyrosine-protein kinase ABL1, phosphorylated (ABL1, Homo sapiens, UniProt P00519, T315I)", "assay": "cell-free assay, competition with immobilised ligand", "setting": "25 µM", "endpoint": "remaining binding", "result": "100%"}
{"Structure (SMILES)": "CC#CC(=O)N1CCC[C@H]1c1nc(-c2ccc(C(=O)Nc3ccccn3)cc2)c2c(N)nccn12", "target": "ABL1 F317I non-phosphorylated", "assay": "enzyme activity, inhibitor", "setting": "1 µM", "endpoint": "inhibition", "result": "25%"}
{"Structure (SMILES)": "C[C@H]1CC[C@H](n2c3cnccc3c3cnc(Nc4ccc5c(n4)CCN(C(=O)CO)C5)nc32)CC1", "target": "ABL1 E255K phosphorylated", "assay": "binding, competition with immobilised ligand", "setting": "1 µM", "endpoint": "remaining binding", "result": "77%"}
